High-throughput results: PubChem BioAssay, The Scripps Research Institute Molecular Screening Center
Sampled rows, rich in hits. Any-hit rate of the full collection: about 3.2%.
TRPML3 ag – human TRPML3 channel agonists, primary screen, cell-based, HEK293 TRPML3-YFP, Fluo-8 calcium fluorescence, 3 µM; 100% = the carbachol control signal; activation, % at 3 µM; Mucolipin-3 (Homo sapiens), Q8TDD5; actives 0.29% (n = 220,000);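 active = activation above its plate's cutoff, the mean activation of the plate's test wells plus 3 SD, cut at about 12% in these data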;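 also: 0% = DMSO only wells and 100% = carbachol wells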
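Material: TRPML3-YFP stable HEK293 cells | Dosing: One concentration, 3 µM nominal, 0.3% DMSO | Timing: 125 s total fluorescence read per well | Technique: Fluo-8 calcium dye fluorescence, ex 470-495, em 515-575 nm | Measure: Percent activation from peak-to-basal fluorescence ratio, scaled between DMSO and carbachol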
GPR7 antagonist – GPR7 receptor antagonists, primary screen, cell-based, fluorescence, single concentration. GPR7-expressing cells, fluorescence antagonist assay. actives 1.1% (n = 290,000). inhibition, % at 4.4 µM. Neuropeptides B/W receptor type 1 (Homo sapiens), P48145. AID 1861, 2009; in the data active = inhibition above about 16%, passing the limit was not always enough;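 also: cells stimulated with the agonist NPW; 0% = agonist with vehicle and 100% = vehicle without agonist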
Target sequence (P48145 whole entry, looked up): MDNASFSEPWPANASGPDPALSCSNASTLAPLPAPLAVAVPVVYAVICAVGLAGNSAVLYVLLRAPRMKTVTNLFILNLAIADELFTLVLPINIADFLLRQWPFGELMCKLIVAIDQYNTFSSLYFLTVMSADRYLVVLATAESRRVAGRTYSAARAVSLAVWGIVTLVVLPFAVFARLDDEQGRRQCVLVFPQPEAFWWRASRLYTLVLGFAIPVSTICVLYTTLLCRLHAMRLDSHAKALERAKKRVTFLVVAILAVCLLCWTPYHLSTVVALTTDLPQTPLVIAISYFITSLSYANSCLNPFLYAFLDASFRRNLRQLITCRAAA
OX1R antag-1 – OX1R (HCRTR1) antagonists, primary screen, fluorescence, CHO/OX1R cells, Fluo-8 calcium, orexin A; inhibition, % at 5 µM; actives 0.43% (n = 330,000); Fluo-8 calcium fluorescence; Orexin/Hypocretin receptor type 1 (Homo sapiens), O43613; AID 434989, 2010;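 active = inhibition above its plate's threshold, mean inhibition of all tested compounds on the plate plus 3 SD, cut at about 37% in these data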;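 also: 0% = orexin A challenge wells and 100% = SB-334867-A antagonist wells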
Target sequence (O43613 whole entry, looked up): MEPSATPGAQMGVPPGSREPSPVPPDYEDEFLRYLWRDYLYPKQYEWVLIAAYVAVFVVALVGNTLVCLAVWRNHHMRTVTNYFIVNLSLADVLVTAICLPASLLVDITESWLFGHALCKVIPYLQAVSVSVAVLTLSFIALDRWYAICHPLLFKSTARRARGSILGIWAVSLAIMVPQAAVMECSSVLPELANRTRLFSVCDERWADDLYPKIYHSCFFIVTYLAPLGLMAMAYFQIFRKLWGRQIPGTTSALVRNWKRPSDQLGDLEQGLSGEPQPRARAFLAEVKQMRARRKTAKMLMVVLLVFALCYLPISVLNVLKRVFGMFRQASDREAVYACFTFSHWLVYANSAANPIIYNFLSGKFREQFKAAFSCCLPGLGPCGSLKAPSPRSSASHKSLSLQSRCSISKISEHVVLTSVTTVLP
zfTRPN1 agonist – zebrafish TRPN1 channel agonists, primary screen, cell-based, HEK293, calcium fluorescence; actives 0.18% (n = 220,000); HEK293 zebrafish TRPN1-YFP, Fluo-8 calcium fluorescence; 100% = response to 87 µM carbachol; activation, % at 3 µM;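 active = activation above its plate's cutoff, the mean activation of test wells on that plate plus 3 SD, cut at about 19% in these data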;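 also: 0% = DMSO alone and 100% = 87 µM carbachol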
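Material: zebrafish TRPN1-YFP in HEK293 cells; Doses: single test compound dose, 3 µM nominal, 0.3% DMSO; Timing: dye loading 1 h at 37 °C, then 30 min room temperature; Technique: intracellular calcium fluorescence with Fluo-8; Benchmarks: high carbachol 87 µM, low DMSO alone.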
OX1R antag-2 – antagonists of human orexin 1 receptor (OX1R). Orexin/Hypocretin receptor type 1 (Homo sapiens), O43613. OX1R-expressing cells, FRET antagonist read-out. inhibition, % at 6.6 µM. actives 1.8% (n = 330,000). AID 485270, 2010; in the data active = inhibition mostly above about 38%, no sharp cut-off; inactive = mostly below about 40%;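 also: 0% = agonist challenge alone and 100% = reference antagonist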
CHO parental Ca – ATP-evoked calcium signal inhibitors, parental CHO, primary screen, counter-screen for OX1R antagonist project, cell-based, fluorescence, Fluo-8 calcium dye. parental CHO-K1, ATP-induced calcium, Fluo-8 fluorescence. inhibition, % at 5.6 µM. actives 0.63% (n = 330,000);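 active = inhibition above that plate's mean sample inhibition plus 3 SD, cut at about 26% in these data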;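 also: 0% = ATP-challenged DMSO wells and 100% = DMSO wells without ATP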
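material = parental CHO cells | also added = ATP as calcium-mobilizing challenge | dosing = single point at 5.6 µM | detection = intracellular calcium via Fluo-8 no-wash fluorescent dye | read-out = % inhibition | benchmarks = low control ATP plus DMSO, high control DMSO only | repeats = one well per compound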
* marks the source's active call; other numbers are inactive results; x = no result given.

SMILES | TRPML3 ag | GPR7 antagonist | OX1R antag-1 | zfTRPN1 agonist | OX1R antag-2 | CHO parental Ca
CCOc1ccc(S(=O)(=O)N2CCCCC2)c2ccccc12 | 61.6* | -9.8 | 5.4 | -0.7 | 5.8 | 4.6
C1=C(c2ccc(-c3ccccc3)cc2)Nc2ncnn2C1c1ccco1 (centres undefined) | 3.5 | 25.6* | x | 4.0 | x | x
COc1cccc(NC(=O)CS(=O)(=O)c2cccc3nsnc23)c1 | x | 12.7 | -21.4 | x | 53.5 | -5.7
COc1ccc(/C=C2\CCCc3c2nc2ccccc2c3C(=O)O)cc1OC | 19.3* | 4.6 | 6.8 | 40.2* | 63.1* | 2.8
Cc1ccc(-c2nnc(Oc3ccc(NC(=O)c4ccccc4)cc3)c3ccccc23)cc1 | 0.5 | 9.1 | -6.4 | 0.3 | 12.3 | -2.5
O=C(CSc1nc2sc3c(c2c(=O)n1-c1ccccc1)CCCC3)N/N=C/c1ccccc1C(=O)O | x | -11.9 | 0.3 | x | -1.0 | -15.0
O=C1CN(C(=O)COC(=O)c2ccc([N+](=O)[O-])o2)c2ccccc2N1 | x | x | -19.8 | x | 34.2* | -6.3
O=C(CCCNS(=O)(=O)c1cccc2nsnc12)NCc1ccccc1 | 0.3 | -9.0 | -22.9 | 8.9 | 28.4 | -10.0
COc1ccc(S(=O)(=O)N2CCN(CCC(=O)Nc3ccccc3F)CC2)cc1 | -0.2 | 1.5 | -12.0 | -0.2 | 20.2 | -22.0
O=c1cc(-c2ccc(O)c(O)c2)oc2c1ccc1ccccc12 | x | x | 16.3 | x | 20.8 | -3.4
CCC(NC(=S)NCc1ccc(F)cc1)c1ccc(C(C)C)cc1 (centres undefined) | x | 9.8 | -2.5 | x | 19.3 | 42.4*
Cc1ccc(S(=O)(=O)NCc2cccnc2)cc1C(=O)N1CCCC1 | x | -3.4 | -12.7 | x | 7.5 | -6.1
COc1ccccc1-c1cc(SC)c(C#N)c(=O)o1 | 0.5 | -10.6 | -7.0 | -2.3 | 51.3* | 5.1
CCN(CC)c1ccc2cc(C=O)c(=O)oc2c1 | 19.4* | 3.7 | 37.6 | 38.8* | 115.7* | 49.5*
Cc1ccccc1Cn1c(=N)n(CC(O)c2ccco2)c2ccccc21 (centres undefined) | 1.0 | 14.1 | -24.0 | 0.2 | 18.4 | -21.2
CCOC(=O)c1sc(=S)n(C)c1NC(=O)c1ccccc1Cl | -0.7 | -5.8 | -13.6 | 0.1 | 8.8 | -12.7
O=C(Nc1cccc(C(F)(F)F)c1)c1cccc(NS(=O)(=O)c2ccc(O)c(C(=O)O)c2)c1 | x | 0.1 | -16.1 | x | 6.1 | -11.6
CCCSc1nc(N)c(C#N)c(-c2ccc(C)cc2)c1C#N | 0.6 | -7.4 | 5.1 | 0.4 | 16.7 | 40.7*
CCn1c2ccccc2c2nnc(SCc3ccccc3)nc21 | 3.0 | 2.3 | -29.4 | -1.6 | 40.0 | 31.6*
CCCC(=O)Nc1ccc2oc(=O)ccc2c1 | 1.3 | -16.8 | -9.2 | -0.1 | -0.2 | -1.3
CNS(=O)(=O)c1ccc(CCC(=O)N2CCOCC2)cc1 | x | -14.9 | -12.2 | x | 19.1 | -1.4
Cc1ccccc1C(=O)c1cccn1CC(=O)NCC(C)c1ccccc1 (centres undefined) | x | -3.4 | 15.8 | x | 38.9* | -23.4
CCCOC(=O)c1ccc(OCC(O)CN2C(=O)NC(C)(C)C2=O)cc1 (centres undefined) | 1.1 | -8.2 | -7.0 | 2.1 | 18.7 | 99.2*
Cc1nc2ccc(S(=O)(=O)Nc3cccc(-c4nc5cccnc5s4)c3C)cc2s1 | 5.0 | -1.6 | -10.4 | 8.8 | 25.5 | 31.8*
C[C@H](CO)N1C[C@H](C)[C@@H](CN(C)S(=O)(=O)c2ccc(F)cc2)Oc2ccc(NC(=O)C3CC3)cc2C1=O | x | x | 1.8 | x | 6.8 | -13.3
SMILES | TRPML3 ag | GPR7 antagonist | OX1R antag-1 | zfTRPN1 agonist | OX1R antag-2 | CHO parental Ca
Cc1cc(NC(=O)COC(=O)C2CCC(=O)N2)c([N+](=O)[O-])cc1C (centres undefined) | 0.2 | -6.3 | -9.7 | 1.1 | 61.3* | -2.1
CCN(CC1COc2ccccc2O1)C(=O)c1ccc(Cl)c(S(=O)(=O)N2CC(C)OC(C)C2)c1 (centres undefined) | x | x | -10.6 | x | 49.8* | -15.3
Cc1cc(C(=O)NC2CCCc3c2cnn3-c2cccc(C)c2C)n(C)n1 (centres undefined) | x | 3.4 | 24.6 | x | 53.9 | 54.6*
CCOc1ccc(C(=O)CCC(=O)N2CCN(c3ncccn3)CC2)cc1 | x | -17.9 | -40.4 | x | 3.5 | -21.8
Cc1ccc(S(=O)(=O)N(C)C)cc1NC(=O)c1cc(C(C)(C)C)nn1Cc1ccccc1 | -0.7 | -11.7 | -27.3 | -1.5 | 15.9 | -22.0
CCN1C(=O)c2ccccc2S(=O)c2ccc(C(=O)N3CCOCC3)cc21 (centres undefined) | 0.9 | -7.1 | -7.8 | 1.6 | 8.3 | 7.1
CC(C)(C)c1ccc(C(=O)NC(=S)NNC(=O)c2cccs2)cc1 | 5.1 | -4.4 | 33.1 | 19.0* | 1.3 | 30.8
COc1ccc(S(=O)(=O)N2CCCN(CC(=O)Nc3ccc4c(c3)OCO4)CC2)cc1 | 0.3 | 18.1 | -26.8 | 1.6 | 29.5 | -8.5
O=C(O)c1ccc(NC(=S)Nc2ccccc2)cc1 | 0.6 | -6.9 | -17.4 | 1.0 | 6.3 | 2.4
Cc1ccc(S(=O)(=O)N2CCOCC2)cc1NC(=O)COC(=O)CCOc1ccc(C(C)(C)C)cc1 | x | x | 0.3 | x | 12.9 | -0.6
COc1cc(O)c(CC=C(C)C)c(O)c1C(=O)CCc1ccc(O)cc1 | x | x | 35.9 | x | 9.0 | 38.9*
CCOc1ccc(-n2c(-c3ccccc3)c[n+]3c2CCC3)cc1 | 1.1 | -15.5 | -9.9 | 0.2 | 44.4 | -3.3
CSc1cccc(NC(=S)N(Cc2ccc(C)cc2)Cc2cccnc2)c1 | 0.6 | -19.5 | 14.4 | 0.4 | 31.4 | 46.1*
CSc1ccc(CN(C)Cc2cc(=O)oc3c(C)c(C)ccc23)cc1 | x | -7.3 | -14.8 | x | 12.0 | 52.8*
Cn1c(=O)c(NC2CCCCC2)c2c3c(cccc31)C(=O)c1ccccc1-2 | 9.5 | -3.0 | x | 17.7 | x | x
CCc1nccn1C(=O)c1cnn2c(C(F)F)cc(-c3ccccc3)nc12 | -0.3 | -9.5 | -23.2 | -1.7 | 65.6* | -16.1
COc1cc(OC)c(OC)cc1/C=C1\Oc2cc(OCC(=O)N3Cc4ccccc4C[C@H]3C(=O)O)ccc2C1=O | x | 0.0 | 3.1 | x | 14.3 | -2.2
Oc1[nH]c(=S)sc1C=C1N=c2ccccc2=N1 | -0.2 | -8.5 | 3.6 | 0.1 | 19.5 | 4.3
Cc1ccc(C)c(C(=O)N(Cc2nc(-c3ccc(Cl)cc3)no2)C(C)C)c1 | 28.1* | -6.5 | -31.2 | 1.2 | 28.5 | 35.5*
CN(C)S(=O)(=O)c1cccc(NC(=O)CN2C(=O)NC(Cc3ccccc3)C2=O)c1 (centres undefined) | x | x | -2.7 | x | 0.7 | -6.9
CN1c2ccccc2C(C)(C)[C@]12C=Cc1cc(O)ccc1O2 | 2.2 | 19.6 | 20.9 | 0.6 | 4.9 | 47.7*
